# In the library only some 4% were active in any assay of this set; here they are far more common.
# FGF22 binding – shifts melting point of recombinant human FGF22 | Q9HCT0 | activity (Tm shift, normalised), % at 9.99 µM | 340,000 compounds, 1.5% hits | recombinant FGF22 thermal shift, SYPRO orange fluorescence; percent of sucrose octasulfate shift, DMSO zero;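 active = mean Tm shift, scaled 0 neutral to 100 positive control, at about 1.3% or above, every replicate too, limit read from the data; inconclusive = no clear call, values can overlap the other calls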
# Target sequence (Q9HCT0 whole entry, looked up): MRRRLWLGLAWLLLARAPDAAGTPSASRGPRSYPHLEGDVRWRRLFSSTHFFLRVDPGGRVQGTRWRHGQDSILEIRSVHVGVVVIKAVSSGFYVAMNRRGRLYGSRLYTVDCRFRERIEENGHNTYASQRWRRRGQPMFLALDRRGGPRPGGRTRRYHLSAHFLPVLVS
# FN deposition inh – fibronectin deposition inhibition; AH1F fibroblasts, Alexa488-fibronectin deposition fluorescence, overnight; inhibition, % at 12.6 µM; 350,000 compounds, 0.086% hits;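 active = mean inhibition across replicates of 30% or more, regardless of how many single replicates reach that level; inconclusive = mean under 30% yet at least half of replicates reach 30%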;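 note: positive control wells lacked labelled fibronectin entirely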
#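 Schedule: 1 h cell adhesion before compound, then overnight fibronectin incubation; test system: AH1F fibroblast monolayer depositing Alexa488-labelled fibronectin into matrix; quantity: 10000 AH1F cells per well; probe or stimulus: fluorescent fibronectin at 24 nM final; signal: fluorescence, ex 485 nm, em 525 nm; evaluation: percent inhibition as loss of matrix-bound fibronectin fluorescence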
# Statin myotox sup – protects C2C12 myotubes from simvastatin toxicity; 330,000 compounds, 0.78% hits; ATP luminescence, 48 h; scaled: DMSO 0, geranylgeraniol control 100; AID 602340; rescue of ATP level, % at 7.49 µM;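 active = mean ATP rescue above about 67%, or every replicate alone reaching that limit, limit read from the data, passing the limit was not always enough; inconclusive = no clear call, values can overlap the other calls; inactive = mean under the limit and some replicate under it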;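 note: myotubes were challenged with 10 µM simvastatin during compound exposure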
# SIRT5 block – blocks human SIRT5 desuccinylation of peptide; Q9NXA8; Purified SirT5, succinyl-peptide AMC, trypsin-coupled fluorescence; inhibition, % at 15 µM; 330,000 compounds, 1.1% hits; AID 652115; in the data active = inhibition above about 15%; inconclusive = no clear call, values can overlap the other calls
# rRNA inh HTS – inhibitors of bacterial rRNA selective over humanized ribosomes | AID 720706 | E. coli WT GFP vs humanized-ribosome RFP mutants, fluorescence, 24 h; hits give low values; DMSO median 0, no signal -100 | 350,000 compounds, 1.6% hits | GFP signal change (wild-type ribosome), % (test concentration not listed);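 active = significant combined selectivity score with lowered wild-type GFP, culture density cut under 30%, mutant RFP and density less affected; inactive = any of these conditions unmet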
# E-sel inducer – induces E-selectin expression in human endothelial cells. P16581. HUVEC E-selectin immunofluorescence imaging; normalized: neutral wells 0, TNF-alpha wells 100. activation, % at 7.58 µM. 260,000 compounds, 0.37% hits;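 active = mean E-selectin-positive cell signal at least 10% of the positive control, reached in at least 60% of replicates, without over 20% cell loss; inconclusive = no rule given, readout overlaps actives, possibly toxicity-flagged; inactive = the rest, including those meeting only one limit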
#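 Test system: HUVEC | Signal: Immunofluorescence imaging | Read-out: Percent E-selectin-positive cells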
# * hit, by the source's call; ? = inconclusive; · = no result given.
SMILES,FGF22 binding,FN deposition inh,Statin myotox sup,SIRT5 block,rRNA inh HTS,E-sel inducer
CCOC(=O)c1cc(-c2ccc(F)cc2)n(CC(=O)NC(C)CC)c1C (configuration not stated),43*,-11,·,-5,-4,0
CS(=O)(=O)NN1C(=O)c2ccccc2NC12CCCC2,43*,2,-1,-16,18,-1
CN(C)S(=O)(=O)c1ccc(Cl)c(NC(=O)CSc2nnnn2-c2ccc(O)cc2)c1,0,14,·,0,-29*,2
C[C@H](O)C#Cc1ccc2c(c1)O[C@@H](CN(C)Cc1ccccc1)[C@@H](C)CN([C@@H](C)CO)S2(=O)=O,0,-18,29,-2,-1,0
COc1ccccc1-c1noc(-c2ccncc2)n1,·,·,112*,·,·,·
C[C@H]1CN([C@@H](C)CO)C(=O)c2cc(NC(=O)Cc3cn(C)c4ccccc34)ccc2O[C@@H]1CN(C)S(=O)(=O)c1ccc(F)cc1,0,·,·,-3,-2,0
C[C@@H]1CCCCO[C@@H](CN(C)S(=O)(=O)c2cccs2)[C@@H](C)CN([C@@H](C)CO)C(=O)c2cc(NC(=O)NC3CCCCC3)ccc2O1,0,·,·,·,0,0
O=S1(=O)CC(N2CCN(CCO)CC2)CN1Cc1cn(Cc2cccc(C(F)(F)F)c2)nn1 (configuration not stated),0,1,·,23*,19,0
COc1cccc(-c2ccc([C@H]3[C@H](CO)N4C(=O)CN(C(=O)C5CCCC5)C[C@@H]34)cc2)c1,·,11,·,-4,0,-1
CC(=O)c1cc(F)c(N2CCCC2)cc1C,·,·,101*,·,·,·
Oc1ccc(CN2CCCCC2)c2cccnc12,0,·,-56,1,-7,·
Cc1ccc(S(=O)(=O)Nc2ccc3c(c2)C(=O)N([C@@H](C)CO)C[C@@H](C)[C@H](CN(C)S(=O)(=O)c2cccs2)O3)cc1,0,·,100*,0,-5,0
Cc1ccc(C2OC(=O)c3ccccc32)cc1 (configuration not stated),·,·,133*,·,·,·
COC(=O)C[C@H]1C[C@H]2c3cc(NC(=O)C4CCC4)ccc3O[C@H]2[C@@H](CO)O1,0,5,0,-7,2,0
CC1CCN(S(=O)(=O)c2ccccc2[N+](=O)[O-])CC1,0,6,-22,1,8,-1
Cc1ccc(NC(=O)C2CCN(C(=O)c3ccco3)CC2)cc1C,0,0,-3,79*,2,·
CC1(CCc2ccccc2)NC(=O)NC1=O (configuration not stated),0,1,-4,0,8,0
C[C@H]1CN([C@@H](C)CO)C(=O)Cc2cc(NC(=O)Cc3cn(C)c4ccccc34)ccc2O[C@@H]1CN(C)C(=O)Nc1ccc(C(F)(F)F)cc1,0,·,7,2,3,50*
C[C@H](CO)N1C[C@H](C)[C@@H](CN(C)Cc2ccc(Cl)c(Cl)c2)Oc2ccc(NC(=O)C3CCCCC3)cc2CC1=O,-1,3,132*,2,0,0
O=C(C[C@@H]1C[C@@H]2c3cc(NS(=O)(=O)c4ccc(F)cc4)ccc3O[C@@H]2[C@@H](CO)O1)NCC1CC1,0,-8,0,·,1,0
COc1ccc(-c2nnc3n2CCCCC3)cc1OC,0,0,8,-3,-1,35*
O=C(c1ccc2c(c1)OCO2)N1CC(=O)N2[C@H](CO)[C@H](c3ccc(C#CCC4CCCC4)cc3)[C@@H]2C1,-1,·,·,26*,3,-1
Cc1cc(OCCCC(=O)Nc2cccc(-n3cnnn3)c2)ccc1Cl,0,-12,5,0,-34*,·
Cc1cccc(N2CCN(C(=O)c3ccc4nc[nH]c4c3)CC2)c1C,0,1,·,31*,-17,1
Cc1ccc(S(=O)(=O)N(C)C[C@H]2Oc3ccc(NC(=O)CCC(F)(F)F)cc3CC(=O)N([C@H](C)CO)C[C@H]2C)cc1,0,·,8,-1,-3,0
COc1ccc(-n2nnc3c(=O)n(CC(=O)N4CCCC4)cnc32)cc1,·,3,·,·,·,·
C[C@H]1CN([C@@H](C)CO)S(=O)(=O)c2ccc(-c3cccc(C#N)c3)cc2O[C@@H]1CN(C)C,0,7,-1,-2,3,0
O=C(COc1ccc(CO)cc1Cl)Nc1ccc(F)cc1,·,2,18,·,·,·
CN(CC(=O)NC1CCN(Cc2ccccc2)CC1)S(=O)(=O)c1ccc2c(c1)c(=O)n(C)c(=O)n2C,43*,13,·,-6,20,1

# Bioassay records as filed in PubChem BioAssay.
